In ChEMBL document CHEMBL1125827, “Synthesis and smooth muscle relaxant activity of a new series of potassium channel activators: 3-amido-1,1-dimethylindan-2-ols” (J Med Chem, 1991) one finds IC50 and Intrinsic activity data, which are given here for 29 compounds.

The species entered for assay [1] is Cavia porcellus. Kind of assay: Inhibition of spontaneous tone in guinea pig isolated trachealis. The format is functional, Trachea.
The species named for assay [2] is Cavia porcellus. Kind of assay: Intrinsic activity was measured for inhibition of spontaneous tone in guinea pig isolated trachealis. The format is functional. A digest of the protocol: (§1)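 Spontaneously toned guinea pig trachealis, with compounds added cumulatively. Intrinsic activity is the ratio of maximum relaxation at concentrations up to 20 μM to the maximum relaxation produced by isoprenaline (10⁻³ M) at the end of the experiment, expressed as an arithmetic mean.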

For assay [3], the species on record is Cavia porcellus. Kind of assay: Compound was measured for inhibition of spontaneous tone in guinea pig isolated trachealis; e=Insufficient material for evaluation. Type of assay: functional. A digest of the protocol: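 Spontaneously developed tension held at […]. Compounds added cumulatively. Inhibition expressed as a percentage of the relaxation produced by isoprenaline (10⁻³ M) given at the end. IC50 is the concentration giving 50% of the isoprenaline response, read from the dose-response curve; generally a geometric mean of four or more determinations.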

The species named for assay [4] is Cavia porcellus. Put plainly: Intrinsic activity was measured for inhibition of spontaneous tone in guinea pig isolated trachealis; e=Insufficient material for evaluation. The format is functional. A digest of the protocol:
as §1

As a reminder, the IC50 is the concentration that inhibits the measured activity by half. Read a high IC50 as lower potency. In turn, `CC1(C)C=C(n2ccccc2=O)c2cc([N+](=O)[O-])ccc21` showed an IC50 in the assay listed under Cavia porcellus [1] (Cavia porcellus, Trachea) of 840 nM. In the assay filed under Cavia porcellus [2], this compound displayed an Intrinsic activity of 0.95. For the compound `CC1CCC(=O)N1[C@@H]1c2cc([N+](=O)[O-])ccc2C(C)(C)[C@H]1O` (stereo in doubt; 36a), in the assay listed under Cavia porcellus [2], the Intrinsic activity was 0.89. `CC1(C)c2ccc([N+](=O)[O-])cc2[C@@H](N2CCCC2=O)[C@@H]1O` gave an IC50 in the assay filed under Cavia porcellus [1] (Cavia porcellus, Trachea) of 2800 nM. Also, in the assay listed under Cavia porcellus [2], the Intrinsic activity worked out at 0.88. Compound `CC1(C)c2ccc([N+](=O)[O-])cc2[C@@H](N2CCCCC2=O)[C@H]1O` gave an IC50 in the assay filed under Cavia porcellus [1] (Cavia porcellus, Trachea) of 350 nM. This compound also came in with an Intrinsic activity in the assay filed under Cavia porcellus [2] of 0.89. `CC1(C)C=C(Cn2ccccc2=O)c2cc(C#N)ccc21`: the IC50 in the assay filed under Cavia porcellus [1] (Cavia porcellus, Trachea) is above 20000 nM. The Intrinsic activity in the assay filed under Cavia porcellus [2] came out at 0.32. `CC1(C)c2ccc(I)cc2[C@@H](N2CCCCC2=O)[C@@H]1O` gave an Intrinsic activity in the assay filed under Cavia porcellus [2] of 0.96.

In the assay listed under Cavia porcellus [1] (Cavia porcellus, Trachea), `O=C1CCCN1[C@@H]1c2cc([N+](=O)[O-])ccc2C[C@H]1O` came in with an IC50 above 20000 nM. In the assay listed under Cavia porcellus [2], this compound registered an Intrinsic activity of 0.4.

For the compound `CC1(C)c2cc(C(F)(F)F)ccc2[C@@H](N2CCCCC2=O)[C@@H]1O`, the IC50 in the assay filed under Cavia porcellus [1] (Cavia porcellus, Trachea) is above 20000 nM. In addition, the Intrinsic activity in the assay listed under Cavia porcellus [2] worked out at 0.15.

For the compound `CC1(C)c2ccc(C#N)cc2[C@@H](n2ccccc2=O)[C@@H]1O`, in the assay filed under Cavia porcellus [1] (Cavia porcellus, Trachea), the IC50 amounted to 1940 nM. This compound also returned an Intrinsic activity in the assay listed under Cavia porcellus [2] of 0.81. On to `C[C@@H]1CCC(=O)N1[C@@H]1c2cc([N+](=O)[O-])ccc2C(C)(C)[C@H]1O` (stereo in doubt; 36), for which half-maximal inhibition in the assay filed under Cavia porcellus [1] (IC50) required 260 nM. The Intrinsic activity in the assay listed under Cavia porcellus [2] is given as 0.99. On to `CC1(C)c2cc(C(F)(F)F)ccc2[C@@H](n2ccccc2=O)[C@@H]1O`, for which, in the assay listed under Cavia porcellus [1] (Cavia porcellus, Trachea), the IC50 is above 20000 nM. Also, the Intrinsic activity in the assay listed under Cavia porcellus [2] was 0.14. In turn, `C[C@@H]1CCC(=O)N1C1=CC(C)(C)c2ccc([N+](=O)[O-])cc21` gave an IC50 in the assay filed under Cavia porcellus [1] (Cavia porcellus, Trachea) of 2420 nM. This compound also yielded an Intrinsic activity in the assay listed under Cavia porcellus [2] of 0.84. In the case of `CC1(C)C=C(N2CCCCC2=O)c2ccc(C(F)(F)F)cc21`, it took 8500 nM to reach half-maximal inhibition in the assay listed under Cavia porcellus [1] (Cavia porcellus, Trachea) (IC50). The same compound gave an Intrinsic activity in the assay listed under Cavia porcellus [2] of 0.89. The compound `CC1(C)Oc2ccc(C#N)cc2C(N2CCCC2=O)C1O` (centres undefined) [CROMAKALIM] gave an Intrinsic activity in the assay listed under Cavia porcellus [2] of 0.89. `CC1(C)c2cc(C#N)ccc2[C@@H](N2CCCCC2=O)[C@@H]1O` registered an IC50 in the assay listed under Cavia porcellus [1] (Cavia porcellus, Trachea) above 20000 nM. Further, the Intrinsic activity in the assay filed under Cavia porcellus [2] was determined as 0.17.

For the compound `C[C@H]1CCC(=O)N1C1=CC(C)(C)c2ccc([N+](=O)[O-])cc21`, the IC50 entry in the assay filed under Cavia porcellus [3] is listed as “Insufficient material”. Further, the Intrinsic activity result in the assay listed under Cavia porcellus [4] is on record as “Insufficient material”.

`C[C@@H]1CCC(=O)N1[C@@H]1c2cc([N+](=O)[O-])ccc2C(C)(C)[C@H]1O` (stereo in doubt; 37) came in with an IC50 in the assay listed under Cavia porcellus [1] above 20000 nM. In the assay listed under Cavia porcellus [2], this compound yielded an Intrinsic activity of 0.3. Take `CC1(C)C=C(N2CCCCC2=O)c2cc([N+](=O)[O-])ccc21`: the Intrinsic activity in the assay listed under Cavia porcellus [2] is reported as 0.94.

In the assay filed under Cavia porcellus [1] (Cavia porcellus, Trachea), `CC1(C)c2ccc([N+](=O)[O-])cc2[C@@H](n2ccccc2=O)[C@@H]1O` displayed an IC50 of 150 nM. Further, the Intrinsic activity in the assay filed under Cavia porcellus [2] is 0.89.

`CCc1ccc2c(c1)[C@@H](n1ccccc1=O)[C@H](O)C2(C)C` came in with an IC50 in the assay filed under Cavia porcellus [1] (Cavia porcellus, Trachea) of 2170 nM. Also, the Intrinsic activity in the assay filed under Cavia porcellus [2] is 0.93.

In the assay filed under Cavia porcellus [1] (Cavia porcellus, Trachea), `CC1(C)Oc2ccc(C#N)cc2[C@@H](N2CCCC2=O)[C@@H]1O` [LEVCROMAKALIM] yielded an IC50 of 490 nM. This compound came in with an Intrinsic activity in the assay filed under Cavia porcellus [2] of 0.88. The matching figures for `CC1(C)c2ccc([N+](=O)[O-])cc2[C@@H](N2CCCC2=O)[C@H]1O` (relative stereo): above 20000 nM and 0.26. Taken in the same sequence, the figures for `CC1(C)c2ccc(C#N)cc2[C@@H](N2CCCCC2=O)[C@@H]1O` were 270 nM and 0.94. The matching figures for `CC1(C)c2ccc(N)cc2[C@@H](n2ccccc2=O)[C@@H]1O`: above 20000 nM and 0.1. `CC1CCC(=O)N1[C@@H]1c2cc([N+](=O)[O-])ccc2C(C)(C)[C@H]1O` (stereo in doubt; 36b) gave a half-maximal inhibitory concentration (IC50) in the assay listed under Cavia porcellus [1] of 3900 nM. This compound also displayed an Intrinsic activity in the assay filed under Cavia porcellus [2] of 0.9.

Consider `CC1(C)C=C(CN2CCCC2=O)c2cc(C#N)ccc21`, for which the half-inhibitory concentration (IC50) in the assay filed under Cavia porcellus [1] (Cavia porcellus, Trachea) is 14000 nM. Moreover, in the assay listed under Cavia porcellus [2], the Intrinsic activity was 0.6. The matching figures for `CCc1ccc2c(c1)C(C)(C)[C@@H](O)[C@@H]2N1CCCCC1=O`: above 20000 nM and 0.4. For `CC1(C)C=C(n2ccccc2=O)c2cc(C#N)ccc21`, the IC50 in the assay listed under Cavia porcellus [1] (Cavia porcellus, Trachea) was found to be 5260 nM. This compound also came in with an Intrinsic activity in the assay listed under Cavia porcellus [2] of 0.77.

In the assay filed under Cavia porcellus [1] (Cavia porcellus, Trachea), `CCc1ccc2c(c1)[C@@H](N1CCCCC1=O)[C@H](O)C2(C)C` yielded an IC50 of 2780 nM. In addition, the Intrinsic activity in the assay listed under Cavia porcellus [2] turned out to be 0.84.
